In ChEMBL document CHEMBL1133678, “Synthesis of new indeno[1,2-c]isoquinolines: cytotoxic non-camptothecin topoisomerase I inhibitors” (2000):

Experiments:
Type in all cases: functional
SF-539 = test: Antiproliferative activity was determined for 50% growth inhibition against human CNS SF-539 cell line
Summary of the method: (§1)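 Human cancer cell lines from the roughly 55-line panel. GI50 is the concentration giving 50% growth inhibition. The test range was 10^-4 to 10^-8 M. Values outside the range were set to the minimum (10^-8 M) or the maximum (10^-4 M).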

DU-145 = test: Antiproliferative activity was determined for 50% growth inhibition against human Prostate DU-145 cell line; summary of the method: as §1
HOP-62 = test: Antiproliferative activity was determined for 50% growth inhibition against human lung HOP-62 cell line; summary of the method: as §1
HCT-116 = test: Antiproliferative activity was determined for 50% growth inhibition against human colon HCT116 cell line; summary of the method: as §1
MDA-MB-435 = test: Antiproliferative activity was determined for 50% growth inhibition against human breast MDA-MB-435 cell line; summary of the method: as §1
OVCAR-3 = test: Antiproliferative activity was determined for 50% growth inhibition against human ovarian OVCAR-3 cell line; summary of the method: as §1
SN12C = test: Antiproliferative activity was determined for 50% growth inhibition against human renal SN12C cell line; summary of the method: as §1
[1] = system: Panel (Carcinoma cell lines); test: Mean graph midpoint for growth inhibition of all human cancer cell lines; parameters: unit: µM
Summary of the method: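 Mean graph midpoint across all cell lines successfully tested in the roughly 55-line human cancer panel. Each line's GI50 is the 50% growth-inhibition concentration, tested over 10^-4 to 10^-8 M. Out-of-range values were set to 10^-8 M or 10^-4 M before averaging.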

UACC-62 = test: Antiproliferative activity was determined for 50% growth inhibition against human melanoma UACC-62 cell line; summary of the method: as §1

GI50 (DU-145; Homo sapiens, DU-145) [µM]	GI50 (HCT-116; Homo sapiens, HCT-116) [µM]	GI50 (MDA-MB-435; Homo sapiens, MDA-MB-435) [µM]	GI50 (OVCAR-3; Homo sapiens, OVCAR-3) [µM]	GI50 (DU-145) [µM]	GI50 (HCT-116) [µM]	GI50 (MDA-MB-435) [µM]	GI50 (OVCAR-3) [µM]	SMILES	GI50 (SF-539; Homo sapiens, SF-539) [µM]	GI50 (HOP-62; Homo sapiens, HOP-62) [µM]	GI50 (SN12C; Homo sapiens, SN12C) [µM]	MGM [1]	GI50 (UACC-62; Homo sapiens, UACC-62) [µM]	GI50 (SF-539) [µM]	GI50 (HOP-62) [µM]	GI50 (SN12C) [µM]	GI50 (UACC-62) [µM]
3.19	7.4	> 100	76.2	–	–	–	–	COc1cc2c3c(n(CCCN=[N+]=[N-])c(=O)c2cc1OC)-c1cc2c(cc1C3=O)OCO2	3	3.58	4.53	11.8	–	–	–	–	–
1.92	3.53	11.7	60.1	–	–	–	–	COc1cc2c(cc1OC)-c1c(c3cc(OC)c(OC)cc3c(=O)n1CCCBr)C2=O	2.58	1.87	3.15	6.91	1.91	–	–	–	–
0.89	0.35	1.05	0.85	–	–	–	–	COc1cc2c(cc1OC)-c1c(c3ccccc3c(=O)n1CCCN)C2=O.Cl	2.93	0.19	0.43	0.62	1.27	–	–	–	–
40.2	24.3	29.1	30.2	–	–	–	–	O=C1c2ccccc2-c2c1c1ccccc1c(=O)n2O	15.3	56.6	35.7	29.5	21.5	–	–	–	–
37	35	96	–	–	–	–	–	COc1cc2c3c(n(C)c(=O)c2cc1OC)-c1cc2c(cc1C3=O)OCO2	41	1.3	68	20	4.2	–	–	–	–
0.28	0.18	0.42	0.27	–	–	–	–	COc1cc2c3c(n(CCCNCCO)c(=O)c2cc1OC)-c1ccc2ccccc2c1C3=O	0.22	0.17	0.15	0.19	0.16	–	–	–	–
9.56	3.64	39.7	28.8	–	–	–	–	O=C1c2ccccc2-c2c1c1ccccc1c(=O)n2CCCO	52.5	4.89	6.49	10.3	16.2	–	–	–	–
0.44	0.34	0.97	3.64	–	–	–	–	COc1cc2c(cc1OC)-c1c(c3ccccc3c(=O)n1CCCNCCO)C2=O.Cl	0.45	0.62	2.07	0.95	0.63	–	–	–	–
–	–	–	–	0.07	0.39	1.43	2.28	COc1cc2c(cc1OC)-c1c(c3cc(OC)c(OC)cc3c(=O)n1CCCNCCO)C2=O.Cl	–	–	–	0.68	–	0.16	0.15	0.11	0.73
–	0.81	2.09	5.49	0.21	–	–	–	COc1cc2c(cc1OC)-c1c(c3cc(OC)c(OC)cc3c(=O)n1CCCNCCCCO)C2=O.Cl	–	0.26	–	1.47	1.76	0.59	–	0.28	–
5.37	13.2	92.4	91.9	–	–	–	–	CCCCn1c2c(c3cc(OC)c(OC)cc3c1=O)Cc1cc3c(cc1-2)OCO3	3.4	12	21.7	21.3	6.51	–	–	–	–
12.7	74	> 100	66.3	–	–	–	–	O=C1c2cc3c(cc2-c2c1c1ccccc1c(=O)n2CCCCl)OCO3	> 100	13.1	> 100	35.1	53.8	–	–	–	–
16.8	72.6	80.5	> 100	–	–	–	–	COc1cc2c3c(n(CCCCl)c(=O)c2cc1OC)-c1cc2c(cc1C3=O)OCO2	40.7	40.4	24	47.9	68.6	–	–	–	–
16.4	4.95	76.7	74.2	–	–	–	–	O=C1c2ccccc2-c2c1c1ccccc1c(=O)n2CCO	12.2	5.62	16.4	14.5	18.2	–	–	–	–
–	–	–	–	0.23	0.71	2.42	3.8	COc1cc2c(cc1OC)-c1c(c3cc(OC)c(OC)cc3c(=O)n1CCCNCCCO)C2=O.Cl	–	–	–	1.14	–	0.42	0.32	0.23	1.87
42.5	42.9	> 100	> 100	–	–	–	–	COc1cc2c3c(n(C)c(=O)c2cc1OC)-c1cc2c(cc1C3)OCO2	61.2	11.8	43.6	43.7	50	–	–	–	–
0.04	0.13	1.21	0.31	–	–	–	–	COc1cc2c3c(n(CCCN)c(=O)c2cc1OC)-c1cc2c(cc1C3=O)OCO2.Cl	0.26	0.06	0.31	0.16	0.25	–	–	–	–
–	–	–	–	0.1	0.71	2.36	3.52	COc1cc2c(cc1OC)-c1c(c3cc(OC)c(OC)cc3c(=O)n1CCCNCCCCO)C2=O	–	–	–	0.85	–	0.06	0.14	0.11	1.67
1.64	1.73	2.14	3.73	–	–	–	–	COc1cc2c3c(n(CCCN)c(=O)c2cc1OC)-c1ccc2ccccc2c1C3=O.Cl	1.53	1.89	6.54	3.72	17.5	–	–	–	–
16.7	12.5	19.9	15	–	–	–	–	O=C1c2cc3c(cc2-c2c1c1ccccc1c(=O)n2CCCNCCCO)OCO3	16.2	7.17	14.2	15.5	> 100	–	–	–	–
–	0.46	–	1.9	0.1	–	1.09	–	COc1cc2c(cc1OC)-c1c(c3cc(OC)c(OC)cc3c(=O)n1CCCNCCCO)C2=O	–	–	0.15	0.55	1.51	0.08	0.07	–	–
3.2	12	16.6	62.1	–	–	–	–	COc1cc2c3c(n(CCCBr)c(=O)c2cc1OC)-c1cc2c(cc1C3=O)OCO2	4.33	6.22	5.83	13.7	5.02	–	–	–	–
> 100	> 100	> 100	> 100	–	–	–	–	CCn1c2c(c3cc(OC)c(OC)cc3c1=O)Cc1cc3c(cc1-2)OCO3	> 100	> 100	> 100	85.1	> 100	–	–	–	–
–	0.31	1.25	–	0.02	–	–	11.2	COc1cc2c(cc1OC)-c1c(c3cc(OC)c(OC)cc3c(=O)n1CCCNCCO)C2=O	–	–	–	0.51	0.38	0.01	0.05	0.05	–
0.02	–	–	–	–	–	0.68	1.5	COc1cc2c3c(n(CCCNCCO)c(=O)c2cc1OC)-c1cc2c(cc1C3=O)OCO2 [LMP-744]	–	–	–	0.21	–	0.09	–	–	–
13	4.47	21.5	23.5	–	–	–	–	O=C1c2ccccc2-c2c1c1ccccc1c(=O)n2CCCBr	4.61	4.59	7	13.3	10.1	–	–	–	–
0.01	0.04	0.47	1.19	–	–	–	–	COc1cc2c3c(n(CCCNCCCO)c(=O)c2cc1OC)-c1cc2c(cc1C3=O)OCO2	0.01	0.03	0.01	0.2	0.01	–	–	–	–
> 100	> 100	> 100	> 100	–	–	–	–	COc1cc2c(cc1OC)-c1c(c3ccccc3c(=O)n1CCCCl)C2=O	> 100	> 100	> 100	76.1	> 100	–	–	–	–

SMILES	GI50 (DU-145; Homo sapiens, DU-145) [µM]	GI50 (HCT-116; Homo sapiens, HCT-116) [µM]	GI50 (MDA-MB-435; Homo sapiens, MDA-MB-435) [µM]	GI50 (OVCAR-3; Homo sapiens, OVCAR-3) [µM]	GI50 (DU-145) [µM]	GI50 (HCT-116) [µM]	GI50 (MDA-MB-435) [µM]	GI50 (OVCAR-3) [µM]	GI50 (SF-539; Homo sapiens, SF-539) [µM]	GI50 (HOP-62; Homo sapiens, HOP-62) [µM]	GI50 (SN12C; Homo sapiens, SN12C) [µM]	MGM [1]	GI50 (UACC-62; Homo sapiens, UACC-62) [µM]	GI50 (SF-539) [µM]	GI50 (HOP-62) [µM]	GI50 (SN12C) [µM]	GI50 (UACC-62) [µM]
CC[C@@]1(O)C(=O)OCc2c1cc1n(c2=O)Cc2cc3ccccc3nc2-1 [CAMPTOTHECIN]	0.01	0.03	0.04	–	–	–	–	–	0.01	0.01	0.02	–	0.01	–	–	–	–
